Results on ten compounds are retold here after ChEMBL document CHEMBL1165965, “Synthesis and structure-activity relationships of 1,2,3,4-tetrahydropyrido[2,3-b]pyrazines as potent and selective inhibitors of the anaplastic lymphoma kinase” (Bioorg Med Chem, 2010).

Experiment [1] has as its target Ephrin type-A receptor 7 (Homo sapiens) (UniProt Q15375). Description: Inhibition of EPHA7 at 1 uM. The essentials:
(§1)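 Single-concentration screen using Ambit Bioscience KINOMEscan technology across a panel of 250–400 kinases. Per-kinase inhibition from this screen was summarized as S(90), the fraction of kinases inhibited by more than 90%.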

Experiment [2] deals with T1, Ephrin type-B receptor 2 (Homo sapiens) (UniProt P29323).
T1 sequence (whole entry): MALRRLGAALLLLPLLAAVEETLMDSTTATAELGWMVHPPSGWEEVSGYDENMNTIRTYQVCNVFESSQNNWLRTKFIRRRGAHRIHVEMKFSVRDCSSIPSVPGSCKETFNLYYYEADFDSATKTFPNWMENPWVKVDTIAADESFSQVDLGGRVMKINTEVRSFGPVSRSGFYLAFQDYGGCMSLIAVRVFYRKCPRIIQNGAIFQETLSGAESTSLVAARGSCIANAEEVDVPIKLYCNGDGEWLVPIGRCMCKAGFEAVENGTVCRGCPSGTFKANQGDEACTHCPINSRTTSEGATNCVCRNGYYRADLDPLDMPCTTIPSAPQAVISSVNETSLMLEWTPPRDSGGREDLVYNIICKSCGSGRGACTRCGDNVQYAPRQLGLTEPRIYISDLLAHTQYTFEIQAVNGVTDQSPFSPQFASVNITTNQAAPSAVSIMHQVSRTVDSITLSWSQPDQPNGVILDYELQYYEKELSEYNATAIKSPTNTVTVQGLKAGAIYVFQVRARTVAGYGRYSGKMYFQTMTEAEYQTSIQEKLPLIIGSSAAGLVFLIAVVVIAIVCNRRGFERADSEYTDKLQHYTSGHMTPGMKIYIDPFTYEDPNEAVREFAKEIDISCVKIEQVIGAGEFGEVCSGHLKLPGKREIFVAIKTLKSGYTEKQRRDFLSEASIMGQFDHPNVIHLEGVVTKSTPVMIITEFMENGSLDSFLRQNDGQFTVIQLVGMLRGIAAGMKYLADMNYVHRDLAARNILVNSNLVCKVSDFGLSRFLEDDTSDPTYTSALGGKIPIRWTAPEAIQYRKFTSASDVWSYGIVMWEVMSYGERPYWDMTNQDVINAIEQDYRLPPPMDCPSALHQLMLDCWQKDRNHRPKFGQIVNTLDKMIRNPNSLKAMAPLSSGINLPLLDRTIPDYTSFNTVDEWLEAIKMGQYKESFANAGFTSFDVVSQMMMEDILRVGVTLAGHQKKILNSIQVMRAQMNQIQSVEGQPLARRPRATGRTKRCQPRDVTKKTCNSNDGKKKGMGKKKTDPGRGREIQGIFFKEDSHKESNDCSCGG
Description: Inhibition of EPHB2 at 1 uM. The essentials:
as §1

For experiment [3], the target named is T2, Membrane-associated tyrosine- and threonine-specific cdc2-inhibitory kinase (Homo sapiens) (UniProt Q99640).
T2 sequence (whole entry): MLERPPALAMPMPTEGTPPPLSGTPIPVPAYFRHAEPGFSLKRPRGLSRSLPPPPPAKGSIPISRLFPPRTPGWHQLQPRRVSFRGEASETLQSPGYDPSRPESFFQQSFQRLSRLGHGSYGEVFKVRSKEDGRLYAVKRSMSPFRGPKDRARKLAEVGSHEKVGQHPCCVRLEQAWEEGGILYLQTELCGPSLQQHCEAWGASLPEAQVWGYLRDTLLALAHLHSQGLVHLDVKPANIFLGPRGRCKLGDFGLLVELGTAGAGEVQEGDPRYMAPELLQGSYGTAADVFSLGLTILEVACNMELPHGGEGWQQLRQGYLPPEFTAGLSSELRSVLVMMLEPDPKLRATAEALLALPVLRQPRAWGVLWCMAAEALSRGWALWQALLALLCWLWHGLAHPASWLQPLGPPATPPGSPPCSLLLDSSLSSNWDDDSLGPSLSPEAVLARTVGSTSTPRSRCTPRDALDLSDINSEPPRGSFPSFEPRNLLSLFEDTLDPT
Description: Inhibition of PKMYT1 at 1 uM.

The target of experiment [4] is Serine/threonine-protein kinase pim-2 (Homo sapiens) (UniProt Q9P1W9). Description: Inhibition of PIM2 at 1 uM.
Sequence of Serine/threonine-protein kinase pim-2 (Homo sapiens) (Q9P1W9 whole entry, looked up): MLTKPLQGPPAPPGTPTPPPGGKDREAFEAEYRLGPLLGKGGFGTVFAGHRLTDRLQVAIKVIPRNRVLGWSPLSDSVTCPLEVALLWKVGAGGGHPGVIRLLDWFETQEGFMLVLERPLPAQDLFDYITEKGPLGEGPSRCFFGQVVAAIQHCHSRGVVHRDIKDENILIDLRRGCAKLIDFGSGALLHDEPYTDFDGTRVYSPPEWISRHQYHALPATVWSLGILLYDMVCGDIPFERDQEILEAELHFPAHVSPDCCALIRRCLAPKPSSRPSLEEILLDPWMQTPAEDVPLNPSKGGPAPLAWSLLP
Experiment [5] deals with Epidermal growth factor receptor (Homo sapiens) (UniProt P04626+P00533+Q15303+P21860). Description: Inhibition of EGFR L747-S752del, P753S mutant at 1 uM. It is filed as protein assay. The essentials:
as §1

The target of experiment [6] is T3, NUAK family SNF1-like kinase 1 (Homo sapiens) (UniProt O60285).
T3 sequence (whole entry): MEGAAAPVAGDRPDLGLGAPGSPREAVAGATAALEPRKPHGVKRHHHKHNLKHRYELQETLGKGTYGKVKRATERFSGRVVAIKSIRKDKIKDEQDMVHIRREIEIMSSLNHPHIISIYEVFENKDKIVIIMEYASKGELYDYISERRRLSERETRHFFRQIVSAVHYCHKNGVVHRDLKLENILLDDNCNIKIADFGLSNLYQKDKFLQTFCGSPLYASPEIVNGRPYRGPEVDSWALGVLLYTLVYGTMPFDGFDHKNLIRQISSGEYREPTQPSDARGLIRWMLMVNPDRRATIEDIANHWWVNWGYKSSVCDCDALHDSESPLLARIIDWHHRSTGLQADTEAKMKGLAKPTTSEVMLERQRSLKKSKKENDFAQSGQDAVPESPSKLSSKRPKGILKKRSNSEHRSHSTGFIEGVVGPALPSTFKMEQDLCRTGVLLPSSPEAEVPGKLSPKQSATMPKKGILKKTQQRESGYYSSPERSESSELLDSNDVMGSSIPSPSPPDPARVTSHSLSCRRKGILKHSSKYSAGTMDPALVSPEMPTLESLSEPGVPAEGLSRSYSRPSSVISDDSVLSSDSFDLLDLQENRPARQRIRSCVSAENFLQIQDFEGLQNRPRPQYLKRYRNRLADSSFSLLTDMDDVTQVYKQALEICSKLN
Description: Inhibition of ARK5 at 1 uM.

The target in experiment [7] is Phosphatidylinositol 4,5-bisphosphate 3-kinase catalytic subunit beta isoform (Homo sapiens) (UniProt P42338). Description: Inhibition of PIK3CB at 1 uM.
Sequence of Phosphatidylinositol 4,5-bisphosphate 3-kinase catalytic subunit beta isoform (Homo sapiens) (P42338 whole entry, looked up, canonical isoform): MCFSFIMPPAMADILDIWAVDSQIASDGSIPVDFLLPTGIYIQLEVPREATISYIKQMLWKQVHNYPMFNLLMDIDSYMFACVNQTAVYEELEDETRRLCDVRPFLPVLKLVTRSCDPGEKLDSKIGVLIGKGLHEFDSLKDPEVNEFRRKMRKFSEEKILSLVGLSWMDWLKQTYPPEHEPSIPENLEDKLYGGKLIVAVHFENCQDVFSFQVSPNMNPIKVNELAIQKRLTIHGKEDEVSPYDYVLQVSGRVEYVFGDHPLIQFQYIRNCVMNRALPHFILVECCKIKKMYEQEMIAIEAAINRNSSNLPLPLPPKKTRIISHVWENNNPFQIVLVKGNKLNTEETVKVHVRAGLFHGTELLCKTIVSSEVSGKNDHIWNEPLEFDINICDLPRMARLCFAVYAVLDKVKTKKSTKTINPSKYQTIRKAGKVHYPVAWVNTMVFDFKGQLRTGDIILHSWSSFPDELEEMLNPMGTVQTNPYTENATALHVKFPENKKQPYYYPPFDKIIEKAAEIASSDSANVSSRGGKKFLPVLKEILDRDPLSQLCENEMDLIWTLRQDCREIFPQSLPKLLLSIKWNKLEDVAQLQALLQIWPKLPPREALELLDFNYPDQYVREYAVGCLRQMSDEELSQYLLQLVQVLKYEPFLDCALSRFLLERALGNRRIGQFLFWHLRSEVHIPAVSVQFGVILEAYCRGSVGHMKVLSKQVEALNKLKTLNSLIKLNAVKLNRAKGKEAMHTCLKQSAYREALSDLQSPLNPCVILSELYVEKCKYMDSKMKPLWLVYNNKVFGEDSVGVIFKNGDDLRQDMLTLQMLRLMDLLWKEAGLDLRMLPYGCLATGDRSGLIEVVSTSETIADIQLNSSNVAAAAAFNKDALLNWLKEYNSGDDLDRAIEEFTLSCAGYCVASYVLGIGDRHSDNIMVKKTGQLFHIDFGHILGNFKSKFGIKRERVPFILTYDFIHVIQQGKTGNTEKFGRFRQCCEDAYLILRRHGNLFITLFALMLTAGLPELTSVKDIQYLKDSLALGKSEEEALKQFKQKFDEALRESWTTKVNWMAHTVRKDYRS

Sequence of Ephrin type-A receptor 7 (Homo sapiens) (Q15375 28-998 limits assumed): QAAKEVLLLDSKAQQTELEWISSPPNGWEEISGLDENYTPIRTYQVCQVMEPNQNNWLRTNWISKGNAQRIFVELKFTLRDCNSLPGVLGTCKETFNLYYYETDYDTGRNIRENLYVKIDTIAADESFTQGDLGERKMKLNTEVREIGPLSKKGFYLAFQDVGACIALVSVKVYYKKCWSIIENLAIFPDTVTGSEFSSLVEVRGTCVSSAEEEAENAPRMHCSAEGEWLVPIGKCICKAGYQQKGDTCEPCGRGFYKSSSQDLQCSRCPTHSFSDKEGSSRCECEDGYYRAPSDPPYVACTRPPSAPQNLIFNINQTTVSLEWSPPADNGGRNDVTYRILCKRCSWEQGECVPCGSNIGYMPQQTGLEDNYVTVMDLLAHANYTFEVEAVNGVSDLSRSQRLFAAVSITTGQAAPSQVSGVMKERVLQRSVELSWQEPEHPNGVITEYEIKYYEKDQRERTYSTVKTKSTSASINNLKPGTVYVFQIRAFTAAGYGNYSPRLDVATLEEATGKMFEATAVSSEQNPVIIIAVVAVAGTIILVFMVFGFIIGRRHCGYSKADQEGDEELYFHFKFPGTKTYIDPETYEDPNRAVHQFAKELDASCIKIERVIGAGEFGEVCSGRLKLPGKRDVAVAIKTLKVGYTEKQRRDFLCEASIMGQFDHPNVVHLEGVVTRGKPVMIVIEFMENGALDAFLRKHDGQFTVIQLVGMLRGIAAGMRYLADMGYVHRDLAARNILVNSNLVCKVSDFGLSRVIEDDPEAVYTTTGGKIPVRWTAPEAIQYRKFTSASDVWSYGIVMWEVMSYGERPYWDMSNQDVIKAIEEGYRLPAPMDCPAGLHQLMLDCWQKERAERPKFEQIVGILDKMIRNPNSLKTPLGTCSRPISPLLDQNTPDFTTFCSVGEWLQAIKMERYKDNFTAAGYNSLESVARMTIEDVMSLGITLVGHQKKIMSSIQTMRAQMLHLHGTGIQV

With `O=C(c1ccc(-c2cnc3c(c2)N(Cc2cc(Cl)ccc2C(F)(F)F)CCN3)cc1)N1CCCCC1`, the inhibition in experiment [1], in experiment [2], in experiment [3], in experiment [4] and in experiment [5] was less than 50% in each case.

Turning to `CN1CCN(c2ccc(-c3cnc4c(c3)N(Cc3c(F)ccc(F)c3Cl)CCN4)cn2)CC1`, the inhibition in experiment [1] was less than 50%; in experiment [2], less than 50%; in experiment [6], 92%; in experiment [3] it was less than 50%; in experiment [4] it was less than 50%; in experiment [7] it was less than 50%. In addition, the inhibition in experiment [5] was less than 50%.

For `COC1CCN(C(=O)c2ccc(-c3cnc4c(c3)N(Cc3cc(Cl)ccc3C(F)(F)F)CCN4)cc2)CC1`, the inhibition in experiment [1], in experiment [2], in experiment [3], in experiment [4] and in experiment [5] was less than 50% in each case.

Consider `O=C(O)c1ccc(-c2cnc3c(c2)N(Cc2cc(Cl)ccc2C(F)(F)F)CCN3)cc1`, for which the inhibition in experiment [1], in experiment [2], in experiment [3], in experiment [4] and in experiment [5] was less than 50% in each case.

Consider `FC(F)(F)c1ccc(Cl)cc1CN1CCNc2ncc(-c3ccnc(N4CCNCC4)c3)cc21`, for which the inhibition in experiment [1] is less than 50%; in experiment [2], less than 50%; in experiment [6], 88%; in experiment [3], less than 50%; in experiment [4] it was less than 50%; in experiment [7], less than 50%. The inhibition in experiment [5] is less than 50%.

Consider `CN1CCN(c2ccc(-c3cnc4c(c3)N(Cc3cc(Cl)ccc3Cl)CCN4)cn2)CC1`, for which the inhibition is less than 50% in experiment [1]; less than 50% in experiment [2]; 94% in experiment [6]; less than 50% in experiment [3]; less than 50% in experiment [4]; less than 50% in experiment [7]. This compound had an inhibition in experiment [5] of less than 50%.

As to `O=C(c1ccc(-c2cnc3c(c2)N(Cc2cc(Cl)ccc2C(F)(F)F)CCN3)cc1)N1CCC(N2CCCC2)CC1`, the inhibition in experiment [1], in experiment [2], in experiment [3], in experiment [4] and in experiment [5] was less than 50% each time.

`CN1CCN(c2ccc(-c3cnc4c(c3)N(Cc3cc(Cl)ccc3C(F)(F)F)CCN4)cn2)CC1`: the inhibition in experiment [1] was less than 50%; in experiment [2], less than 50%; in experiment [6] it was 92%; in experiment [3] it was less than 50%; in experiment [4], less than 50%; in experiment [7], less than 50%. This compound had an inhibition in experiment [5] of less than 50%.

On to `CC(=O)N1CCN(c2cc(-c3cnc4c(c3)N(Cc3cc(Cl)ccc3C(F)(F)F)CCN4)ccn2)CC1`, for which the inhibition in experiment [1] was less than 50%; in experiment [2] it was less than 50%; in experiment [6], 90%; in experiment [3], less than 50%; in experiment [4], less than 50%; in experiment [7] it was less than 50%. The inhibition in experiment [5] is less than 50%.

As to `CN1CCN(c2ccc(-c3cnc4c(c3)N(Cc3cc(F)ccc3F)CCN4)cn2)CC1`, the inhibition in experiment [1] was less than 50%; in experiment [2], less than 50%; in experiment [6] it was 96%; in experiment [3], less than 50%; in experiment [4], less than 50%; in experiment [7], less than 50%. Also, the inhibition in experiment [5] was less than 50%.

A word on the inhibition: it is the share of the control response that was lost under treatment.
